# According to PubChem BioAssay AID651952 (The Scripps Research Institute Molecular Screening Center, 2012):
# About 940 (39%) of roughly 2,400 compounds were called active.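 Rule for the calls: active = inhibition above the plate's mean compound inhibition plus 3 SD, computed per plate (cut at about 22% in these data); inactive = the rest.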 Only a sample is shown.
# Test: inhibition of ATP-evoked calcium response in CHO-Ga16 cells, counter-screen for TAAR1 agonist project, cell-based, fluorescence (AID 651952);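 note: 0% = EC80 ATP with DMSO and 100% = DMSO wells without ATP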
# Settings: CHO-Ga16 ATP-induced calcium, Fluo-8 fluorescence; at 3 µM; active compounds read high
# Procedure, shortened: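 System: parental CHO cells stably overexpressing Gα16, lacking hTAAR1; dosing: one dose, 3 µM final; times: 17–24 h seeding, Fluo-8 75 min 37 °C, 30 min RT; measured by: Fluo-8 calcium fluorescence; evaluation: percent inhibition from peak-to-pre-ATP-basal fluorescence ratio, scaled between controls; benchmarks: high control DMSO alone, low control ATP EC80 with DMSO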
row,SMILES,inhibition
1,CCc1ccc(-c2nn(-c3ccccc3)cc2CSC(=N)N)cc1,21.2% (inactive)
2,O=C(Nc1ccc(F)cc1)Nc1nnc([C@H]2C[C@H](O)[C@@H](CO)O2)s1,2.16% (inactive)
3,S=C(NCCCc1cnc[nH]1)NCCCN(Cc1ccc(Cl)c(Cl)c1)c1ccc(Br)cn1,48.6% (active)
4,N#Cc1ccc(OCCCN2CCC(C(O)(c3ccccc3)c3ccccc3)CC2)c(F)c1,25.9% (active)
5,COc1cccc(N(CC(=O)N2CCc3ccccc3C2)S(C)(=O)=O)c1,12.7% (inactive)
6,Oc1ccc2ccc3cccc[n+]3c2c1,33.9% (active)
7,O=C(Nc1cccc(NC(=O)c2ccc(Br)cc2)c1)c1ccccc1,2.95% (inactive)
8,O=C(CCCN=C1NS(=O)(=O)c2ccccc21)OCC(=O)c1ccc(F)c(F)c1,26.1% (active)
9,CC(C)(C)CC(=O)Nc1nc(C(N)Cc2ccc(C(F)(F)F)cc2)cs1 (stereo unspecified),54.9% (active)
10,Nc1cccc2c1C(=O)N(Cc1nnc(-c3ccccc3Br)o1)C2=O,7.55% (inactive)
11,CCc1c(-c2ccccc2OC)ncn1CCc1ccccc1OC,3.45% (inactive)
12,COc1ccc(Cl)cc1C(=O)NNC(=S)NC(=O)/C=C/c1ccco1,55.5% (active)
13,Cc1ccccc1-c1nc(CS(=O)(=O)CC(=O)N2CCc3ccccc3C2)c(C)o1,18.3% (inactive)
14,Cc1ccc(NC(=O)CCN2CCc3ccccc3C2)cc1,10.1% (inactive)
15,Cc1c(CNCCc2ccccc2)c(C(=O)O)c(C)n1-c1ccccc1,6.15% (inactive)
16,Cc1cc(=O)oc2c(C)c(OCC(=O)NCCN3CCOCC3)ccc12,7.14% (inactive)

row,SMILES,inhibition
1,CCCCCc1c(-c2cccc(Br)c2)ncn1CCc1ccccc1OC,25.3% (active)
2,O=C(NCCc1ccccc1)/C(=C\c1ccc([N+](=O)[O-])cc1)NC(=O)c1ccccc1,9.72% (inactive)
3,CCCCc1c(-c2ccc(Cl)cc2)ncn1CCc1ccccc1OC,28% (active)
4,Cc1cccc(NC(=O)C(C)N2C(=O)C3C4CC(C(Br)C4Br)C3C2=O)c1 (stereo unspecified),43.9% (active)
5,O=C(Cc1ccc(Cl)cc1)NC(=S)Nc1ccccc1O,92.6% (active)
6,O=C1CCCC(O)=C1C=NCCc1ccccc1,1.71% (inactive)
7,COc1ccc(C(=O)CN2C(=O)NC(C)(c3ccc(C)cc3)C2=O)cc1OC (stereo unspecified),12.3% (inactive)
8,O=C(Nc1ccc(Cl)cc1)N1CCc2[nH]c3ccccc3c2C1,14.7% (inactive)
9,CN(C)CCCN(C(=O)c1ccc(S(=O)(=O)N2CCCc3ccccc32)cc1)c1nc2ccc(F)cc2s1,43.4% (active)
10,O=C(Nc1ccncc1)Nc1ccc(F)cc1,12.7% (inactive)
11,CCCCCc1c(Cc2ccccc2)ncn1CCc1ccccc1OC,30.6% (active)
12,COc1ccc(OC)c(NC(=S)N2CCc3ccccc3C2)c1,5.63% (inactive)
13,CSc1nc(N)c(C#N)c(-c2ccccc2Cl)c1C#N,23.4% (active)
14,Cc1cc(C)c2cc(C#N)c(N3CCNCC3)nc2c1,3.67% (inactive)
15,c1ccc(CCN2CN=C(Nc3nc4ccccc4o3)NC2)cc1,-0.52% (inactive)
